The source of these data is ChEMBL document CHEMBL3232815, “Synthesis and anticonvulsant activity of some new pyrazolo[3,4-b]pyrazines and related heterocycles” (2014).

Holding throughout (assay type): functional
Settings in all cases: route intraperitoneal

For assay [1], the system named is Mus musculus. Nature of the assay: Anticonvulsant activity in Swiss Webster mouse assessed as survivors level at 10 mg/kg, ip pretreated 20 mins before PTZ challenge and measured 24 hrs post PTZ challenge relative to control. In outline: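 Male adult Swiss–Webster mice (22–30 g), 8 per group. Compounds are given ip at 10 mg/kg (0.2% in corn oil) 20 min before PTZ 75 mg/kg ip (1.5% in saline), the minimal convulsive dose. Animals are watched for 1 h after PTZ. Survivors are counted at 24 h and expressed as % survivors against the PTZ-only control. Significance is tested at p<0.05 and p<0.01.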

Assay [2] has as its system Mus musculus. Kind of assay: Anticonvulsant activity in Swiss Webster mouse assessed as PTZ-induced clonic seizures at 10 mg/kg, ip pretreated 20 mins before PTZ challenge and measured 1 hr post PTZ challenge relative to control. Summed up: (§1)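 Male adult Swiss–Webster mice, 22–30 g, 12 h light/dark cycle at 25 °C, food and water ad libitum. Compound 10 mg/kg ip (0.2% in corn oil), one group per compound (8 animals), 20 min before PTZ 75 mg/kg ip (1.5% in saline). Watched 1 h for seizure onset (min) and % animals convulsing; 24 h survival noted. Phenobarbital 30 mg/kg reference; p vs PTZ group.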

Assay [3] has as its system Mus musculus. Kind of assay: Anticonvulsant activity in Swiss Webster mouse assessed as PTZ-induced tonic seizures at 10 mg/kg, ip pretreated 20 mins before PTZ challenge and measured 1 hr post PTZ challenge relative to control. Summed up: as §1
Assay [4] deals with Mus musculus. Kind of assay: Anticonvulsant activity in Swiss Webster mouse assessed as survivors level at 30 mg/kg, ip pretreated 20 mins before PTZ challenge and measured 24 hrs post PTZ challenge relative to control. Summed up: (§2)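 Male adult Swiss–Webster mice (22–30 g), 8 per group, with a 12 h light/dark cycle at 25 °C. The reference drug phenobarbital sodium is given at 30 mg/kg ip 20 min before PTZ 75 mg/kg ip (1.5% solution in saline). Clonic and tonic seizure onset (min) and % animals convulsing are scored over 1 h. Survivors are counted at 24 h. Comparison is with the PTZ-only group.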

The subject of assay [5] is Mus musculus. Nature of the assay: Anticonvulsant activity in Swiss Webster mouse assessed as PTZ-induced clonic seizures at 30 mg/kg, ip pretreated 20 mins before PTZ challenge and measured 1 hr post PTZ challenge relative to control. In outline: as §2
The test system of assay [6] is Mus musculus. Kind of assay: Anticonvulsant activity in Swiss Webster mouse assessed as PTZ-induced tonic seizures at 30 mg/kg, ip pretreated 20 mins before PTZ challenge and measured 1 hr post PTZ challenge relative to control. Summed up: as §2

Each structure is given as a SMILES string.

With `Cc1nn(-c2ccccc2)c2nc(-c3ccccc3)c(-c3nn4cc(-c5ccccc5)nc4s3)nc12`, the survival at 10 mg/kg in assay [1] is 87.5%. Further, the Activity is given as 87.5% in assay [2] and 12.5% in assay [3].

As for `Cc1nn(-c2ccccc2)c2nc(-c3ccccc3)c(C(=O)NN3C(=O)CSC34CCCCC4)nc12`, the survival at 10 mg/kg in assay [1] is 0%. In addition, the Activity in assay [2] and in assay [3] was 100% each time.

For `CCC1(c2ccccc2)C(=O)N=C([O-])NC1=O.[Na+]` (stereo not given) [PHENOBARBITAL SODIUM], the survival at 30 mg/kg in assay [4] was determined as 100%. The Activity in assay [5] and in assay [6] was 0% in each case.

In the case of `Cc1nn(-c2ccccc2)c2nc(-c3ccccc3)c(C(=O)NN3C(=O)CSC34CCCC4)nc12`, the survival at 10 mg/kg in assay [1] is 75%. The Activity stood at 100% in assay [2] and 25% in assay [3].

As to `Cc1nn(-c2ccccc2)c2nc(-c3ccccc3)c(C(=O)NN3C(=O)CSC3c3ccccc3)nc12` (stereo not given), the survival at 10 mg/kg in assay [1] came to 87.5%. Also, the results for the Activity in assay [2] and in assay [3] were 75% and 12.5%, respectively.

`Cc1nn(-c2ccccc2)c2nc(-c3ccccc3)c(C(=O)NN3C(=O)CSC3(C)C)nc12`: the survival at 10 mg/kg in assay [1] amounted to 25%. Moreover, the Activity in assay [2] is listed as 100%; in assay [3], 75%.

For `Cc1nn(-c2ccccc2)c2nc(-c3ccccc3)c(C(=O)NN3C(=O)CSC3c3ccc(Cl)cc3)nc12` (stereo not given), the survival at 10 mg/kg in assay [1] came to 75%. The Activity turned out to be 75% in assay [2] and 25% in assay [3].

As to `Cc1nn(-c2ccccc2)c2nc(-c3ccccc3)c(C(=O)NN3C(=O)CSC3c3ccc([N+](=O)[O-])cc3)nc12` (stereo not given), the survival at 10 mg/kg in assay [1] is 75%. The Activity in assay [2] was 87.5%; in assay [3], 25%.

With `Cc1nn(-c2ccccc2)c2nc(-c3ccccc3)c(-c3nn4cc(-c5ccc(Br)cc5)nc4s3)nc12`, the survival at 10 mg/kg in assay [1] came out at 62.5%. The Activity in assay [2] amounted to 87.5%; in assay [3], 37.5%.

Consider `COc1ccc(C2SCC(=O)N2NC(=O)c2nc3c(C)nn(-c4ccccc4)c3nc2-c2ccccc2)cc1OC` (stereo not given), for which, in assay [1], the survival at 10 mg/kg amounted to 100%. Further, the Activity was determined as 87.5% in assay [2] and 0% in assay [3].
